Data reported in ChEMBL document CHEMBL1149444, “Discovery of imidazo[1,2-b][1,2,4]triazines as GABA(A) alpha2/3 subtype selective agonists for the treatment of anxiety” (J Med Chem, 2006).
The source made the active and inactive calls. The rule behind the calls is not given here.

How the values were obtained:
[1] = Oral bioavailability in rhesus at 1 mg/kg, iv or 1 mg/kg, po; format: ADME, organism-based, Macaca mulatta; conditions: rhesus monkey, in vivo
How it was run: (§1)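 Pharmacokinetics in rat, dog or rhesus after 1 mg/kg iv and 1 mg/kg po dosing. Plasma clearance (mL/min/kg), half-life (h), volume of distribution (L/kg) and oral bioavailability (%) were derived.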

[2] = Volume of distribution in rhesus at 1 mg/kg, iv or 1 mg/kg, po; format: ADME, organism-based, Macaca mulatta; conditions: rhesus monkey, in vivo, read-out: Vdss; how it was run: as §1
[3] = Plasma clearance in dog at 1 mg/kg, iv or 1 mg/kg, po; format: ADME, organism-based, Canis lupus familiaris; how it was run: as §1
[4] = molecular target: T1, GABA-A receptor; alpha-1/beta-3/gamma-2 (Homo sapiens, UniProt P14867+P18507+P28472); assay: Displacement of [3H]Ro 15-1788 from recombinant human GABAA alpha-1 receptor plus beta3gamma2 expressed in L(tk-) cells; format: cell-based
T1 sequence (P14867 whole entry): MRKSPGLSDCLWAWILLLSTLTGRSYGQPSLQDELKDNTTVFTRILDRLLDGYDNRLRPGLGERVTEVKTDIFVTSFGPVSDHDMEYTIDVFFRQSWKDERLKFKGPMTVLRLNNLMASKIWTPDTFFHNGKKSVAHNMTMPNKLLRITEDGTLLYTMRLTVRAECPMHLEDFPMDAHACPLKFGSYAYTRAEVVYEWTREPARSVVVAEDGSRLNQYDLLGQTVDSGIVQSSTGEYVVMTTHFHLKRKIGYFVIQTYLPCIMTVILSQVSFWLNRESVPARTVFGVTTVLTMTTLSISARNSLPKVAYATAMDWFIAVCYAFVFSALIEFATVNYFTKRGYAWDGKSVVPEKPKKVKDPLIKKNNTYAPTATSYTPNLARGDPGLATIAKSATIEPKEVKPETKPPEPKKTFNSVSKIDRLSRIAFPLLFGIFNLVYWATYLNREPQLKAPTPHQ
T1 sequence (P18507 whole entry): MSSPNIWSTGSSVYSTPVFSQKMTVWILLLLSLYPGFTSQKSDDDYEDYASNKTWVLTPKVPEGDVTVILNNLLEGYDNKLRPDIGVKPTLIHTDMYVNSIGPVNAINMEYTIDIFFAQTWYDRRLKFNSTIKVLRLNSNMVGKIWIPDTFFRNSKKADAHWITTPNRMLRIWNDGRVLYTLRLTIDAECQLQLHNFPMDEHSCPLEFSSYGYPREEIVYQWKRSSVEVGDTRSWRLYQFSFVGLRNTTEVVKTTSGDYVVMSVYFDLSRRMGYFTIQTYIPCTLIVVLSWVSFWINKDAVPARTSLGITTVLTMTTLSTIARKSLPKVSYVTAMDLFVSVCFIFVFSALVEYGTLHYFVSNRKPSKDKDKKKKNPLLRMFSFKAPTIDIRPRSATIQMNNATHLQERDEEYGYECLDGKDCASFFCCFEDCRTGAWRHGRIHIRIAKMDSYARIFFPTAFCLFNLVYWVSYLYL
T1 sequence (P28472 whole entry): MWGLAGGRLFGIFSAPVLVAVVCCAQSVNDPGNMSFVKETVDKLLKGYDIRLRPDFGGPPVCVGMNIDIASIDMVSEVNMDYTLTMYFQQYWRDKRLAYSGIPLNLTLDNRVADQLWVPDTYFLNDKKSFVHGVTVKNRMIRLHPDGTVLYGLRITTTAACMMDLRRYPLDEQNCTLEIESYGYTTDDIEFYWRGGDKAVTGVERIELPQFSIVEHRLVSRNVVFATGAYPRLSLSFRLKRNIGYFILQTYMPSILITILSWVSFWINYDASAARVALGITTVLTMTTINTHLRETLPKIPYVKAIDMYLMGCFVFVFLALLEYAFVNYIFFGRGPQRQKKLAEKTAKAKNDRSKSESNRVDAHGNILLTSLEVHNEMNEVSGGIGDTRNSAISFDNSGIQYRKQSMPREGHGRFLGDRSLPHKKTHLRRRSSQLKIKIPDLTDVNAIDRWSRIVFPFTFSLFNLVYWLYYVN

[5] = molecular target: T2, GABA-A receptor; alpha-3/beta-3/gamma-2 (Homo sapiens, UniProt P18507+P28472+P34903); assay: Displacement of [3H]Ro 15-1788 from recombinant human GABAA alpha3 receptor plus beta-3-gamma-2 expressed in L(tk-) cells; format: cell-based
T2 sequence (P18507 whole entry): T1 sequence (P18507 whole entry)
T2 sequence (P28472 whole entry): T1 sequence (P28472 whole entry)
T2 sequence (P34903 whole entry): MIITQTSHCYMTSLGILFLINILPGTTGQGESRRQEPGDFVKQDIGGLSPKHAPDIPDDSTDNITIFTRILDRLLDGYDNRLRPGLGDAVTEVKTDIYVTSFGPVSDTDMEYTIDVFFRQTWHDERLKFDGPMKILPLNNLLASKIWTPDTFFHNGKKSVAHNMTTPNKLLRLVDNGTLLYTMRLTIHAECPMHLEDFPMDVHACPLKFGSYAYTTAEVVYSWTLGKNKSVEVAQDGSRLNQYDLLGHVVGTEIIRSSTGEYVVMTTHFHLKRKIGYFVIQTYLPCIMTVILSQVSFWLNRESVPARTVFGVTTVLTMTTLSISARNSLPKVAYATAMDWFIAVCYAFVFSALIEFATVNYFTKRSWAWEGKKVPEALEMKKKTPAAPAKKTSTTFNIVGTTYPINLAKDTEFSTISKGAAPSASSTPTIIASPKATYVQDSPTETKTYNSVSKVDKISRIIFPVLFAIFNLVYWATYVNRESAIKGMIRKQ
How it was run: (§2)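 Inhibition of [3H]Ro15-1788 binding to human recombinant GABAA receptors stably expressed in L(tk-) cells, alpha subunit combined with beta3 and gamma2. Six to eight test concentrations spaced in half-log units. Ki reported as geometric mean of n = 2-12.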

Squirrel monkey = assay: Anxiolytic effect in squirrel monkey conditioned emotional response test at 0.3 mg/kg, po; format: functional, organism-based; parameters: dose 0.3 mg/kg; conditions: Saimiri sciureus
How it was run: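 Squirrel monkeys dosed po in 0.5% methyl cellulose vehicle. Anxiolysis was read as reversal of the suppression of lever pressing caused by a light cue signalling possible electric shock. Sedation was read as the rate of lever pressing for fruit juice reward on an RPI30 schedule. n = 10-11 per group, p < 0.05 versus vehicle.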

[6] = molecular target: T3, GABA-A receptor; alpha-5/beta-3/gamma-2 (Homo sapiens, UniProt P18507+P28472+P31644); assay: Displacement of [3H] Ro15-1788 from recombinant human GABAA alpha-5 receptor plus beta3gamma2 expressed in L(tk-) cells; format: cell-based; how it was run: as §2
T3 sequence (P18507 whole entry): T1 sequence (P18507 whole entry)
T3 sequence (P28472 whole entry): T1 sequence (P28472 whole entry)
T3 sequence (P31644 whole entry): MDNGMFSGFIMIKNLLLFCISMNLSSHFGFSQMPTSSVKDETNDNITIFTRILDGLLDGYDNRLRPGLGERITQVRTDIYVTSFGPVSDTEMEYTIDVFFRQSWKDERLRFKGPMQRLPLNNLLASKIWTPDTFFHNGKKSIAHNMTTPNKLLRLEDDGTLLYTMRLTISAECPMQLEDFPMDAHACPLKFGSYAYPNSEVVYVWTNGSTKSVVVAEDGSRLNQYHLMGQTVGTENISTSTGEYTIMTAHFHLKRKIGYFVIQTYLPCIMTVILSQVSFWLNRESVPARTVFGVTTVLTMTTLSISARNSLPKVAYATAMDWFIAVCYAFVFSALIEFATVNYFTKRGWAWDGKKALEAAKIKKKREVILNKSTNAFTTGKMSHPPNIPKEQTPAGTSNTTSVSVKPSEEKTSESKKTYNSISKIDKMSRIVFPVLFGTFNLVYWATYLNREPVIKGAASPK

SMILES: CC(C)(O)c1cnn2c(-c3ccc(F)c(-c4c(F)cccc4C#N)c3)cnc2n1
- bioavailability [1]: 29%
- Vd [2]: 2.1 L/kg
- clearance [3]: 4.6 mL/min/kg
- Ki [4]: 0.73 nM
- Ki [5]: 2 nM
- Activity (Squirrel monkey): Active
- Ki [6]: 1.1 nM
